What was measured:
Hs-dynein 1 [1] = target: T1, Hs-dynein 1 (Homo sapiens, UniProt Q14204); experiment: Radioactive ATPase assay, basal ATPase activity of Hs-dynein 1; assay type: biochemical
Outline: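 Hs-dynein 1 motor construct (N-terminal His6, aa 1320–4646) at 30 nM, without microtubules. Radioactive ATPase reaction ran for 45 min with test compound. Percent inhibition was obtained by normalising the ATPase rate with compound to DMSO control.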

Hs-dynein 1 [2] = target: T1, Hs-dynein 1; experiment: Radioactive ATPase assay, microtubule-stimulated ATPase activity of Hs-dynein 1; assay type: biochemical
Outline: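 Radioactive ATPase assay with Hs-dynein 1 (His6, aa 1320–4646; 30 nM) in the presence of microtubules. Reaction time was 45 min, and rates with test compound were normalised to DMSO control.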

Dm-spastin = Dm-spastin (Drosophila melanogaster, UniProt Q8I0P1, DEL311-372); experiment: NADH-coupled steady-state ATPase assay, Dm-spastin; assay type: biochemical, D. melanogaster
Sc-Dyn-lyso [3] = target: Sc-Dyn-lyso (Saccharomyces cerevisiae, UniProt P36022); experiment: NADH-coupled steady-state ATPase assay, Sc-Dyn-lyso; assay type: biochemical, S. cerevisiae
Outline: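 Ten-dose DMSO serial dilution of test compound (stock top 4 mM) was preincubated 10 min at RT. MgATP (10 mM stock) started the reaction, and NADH fluorescence slopes were converted via an ADP standard curve.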

[4] = target: GFP-Sc-Dyn AAA4 E/Q (E2819Q) (Saccharomyces cerevisiae, UniProt P36022, E2819Q); experiment: NADH-coupled steady-state ATPase assay, GFP-Sc-Dyn AAA4 E/Q mutant; assay type: biochemical, S. cerevisiae
[5] = target: GFP-Sc-Dyn AAA4 E/Q (E2819Q); experiment: as above; assay type: biochemical, S. cerevisiae; details: 1 mM MgATP, n=3
Sc-Dyn-lyso [6] = target: T2, Sc-Dyn-lyso (Saccharomyces cerevisiae, UniProt P36022); experiment: Microscale thermophoresis; assay type: binding, S. cerevisiae
T2 sequence (P36022 1758-2992 limits assumed): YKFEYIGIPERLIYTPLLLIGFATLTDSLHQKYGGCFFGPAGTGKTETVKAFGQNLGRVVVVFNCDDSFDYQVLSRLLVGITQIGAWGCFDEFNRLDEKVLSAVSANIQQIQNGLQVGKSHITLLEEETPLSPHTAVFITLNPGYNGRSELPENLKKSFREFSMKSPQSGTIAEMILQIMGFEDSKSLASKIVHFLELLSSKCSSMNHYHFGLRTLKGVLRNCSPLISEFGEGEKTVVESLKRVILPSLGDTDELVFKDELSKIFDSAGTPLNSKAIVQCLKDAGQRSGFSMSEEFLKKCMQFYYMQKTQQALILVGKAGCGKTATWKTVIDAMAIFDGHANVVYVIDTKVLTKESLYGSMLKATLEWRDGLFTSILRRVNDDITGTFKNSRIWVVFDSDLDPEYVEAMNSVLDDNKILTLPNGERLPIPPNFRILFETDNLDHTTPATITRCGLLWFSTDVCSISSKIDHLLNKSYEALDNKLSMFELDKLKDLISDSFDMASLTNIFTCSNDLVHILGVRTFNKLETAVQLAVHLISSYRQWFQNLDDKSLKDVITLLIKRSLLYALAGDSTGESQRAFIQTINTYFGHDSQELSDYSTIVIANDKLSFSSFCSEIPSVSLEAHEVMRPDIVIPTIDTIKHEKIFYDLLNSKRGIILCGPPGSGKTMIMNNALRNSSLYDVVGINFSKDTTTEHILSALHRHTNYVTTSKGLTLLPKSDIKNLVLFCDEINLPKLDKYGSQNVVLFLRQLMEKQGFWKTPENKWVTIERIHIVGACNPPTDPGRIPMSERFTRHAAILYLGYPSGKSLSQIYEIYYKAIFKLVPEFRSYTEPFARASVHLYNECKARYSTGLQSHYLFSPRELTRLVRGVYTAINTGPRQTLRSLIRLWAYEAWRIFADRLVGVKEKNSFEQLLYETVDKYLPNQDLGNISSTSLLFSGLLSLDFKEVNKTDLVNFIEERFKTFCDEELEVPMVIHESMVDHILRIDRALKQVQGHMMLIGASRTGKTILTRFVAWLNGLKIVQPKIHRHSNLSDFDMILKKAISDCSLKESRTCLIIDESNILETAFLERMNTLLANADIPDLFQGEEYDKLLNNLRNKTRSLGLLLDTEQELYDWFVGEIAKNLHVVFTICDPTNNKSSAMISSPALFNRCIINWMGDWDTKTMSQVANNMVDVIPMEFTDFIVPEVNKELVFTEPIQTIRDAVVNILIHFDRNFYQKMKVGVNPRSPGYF
T2 sequence (P36022 3301-4092 limits assumed): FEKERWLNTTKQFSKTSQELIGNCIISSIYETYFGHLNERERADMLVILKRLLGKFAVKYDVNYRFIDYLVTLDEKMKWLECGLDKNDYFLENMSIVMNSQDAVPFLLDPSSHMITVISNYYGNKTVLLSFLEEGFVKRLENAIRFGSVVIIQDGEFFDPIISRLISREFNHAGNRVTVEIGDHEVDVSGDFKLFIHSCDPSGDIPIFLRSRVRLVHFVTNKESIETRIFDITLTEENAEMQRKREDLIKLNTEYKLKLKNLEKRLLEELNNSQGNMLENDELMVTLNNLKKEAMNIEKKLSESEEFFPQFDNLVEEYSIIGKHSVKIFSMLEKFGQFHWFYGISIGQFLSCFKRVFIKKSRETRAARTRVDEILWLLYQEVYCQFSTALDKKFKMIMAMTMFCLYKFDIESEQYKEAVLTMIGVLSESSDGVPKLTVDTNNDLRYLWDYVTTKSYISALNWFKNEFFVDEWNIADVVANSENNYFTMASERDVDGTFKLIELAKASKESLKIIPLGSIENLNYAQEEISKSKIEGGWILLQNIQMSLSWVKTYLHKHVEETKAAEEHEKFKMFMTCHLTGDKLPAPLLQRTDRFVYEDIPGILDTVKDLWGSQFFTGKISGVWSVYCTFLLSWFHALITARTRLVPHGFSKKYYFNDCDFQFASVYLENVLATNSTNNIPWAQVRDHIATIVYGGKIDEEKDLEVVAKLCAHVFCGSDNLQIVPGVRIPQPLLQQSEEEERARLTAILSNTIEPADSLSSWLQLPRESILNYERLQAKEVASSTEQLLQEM

T1 sequence (Q14204 1320-4646): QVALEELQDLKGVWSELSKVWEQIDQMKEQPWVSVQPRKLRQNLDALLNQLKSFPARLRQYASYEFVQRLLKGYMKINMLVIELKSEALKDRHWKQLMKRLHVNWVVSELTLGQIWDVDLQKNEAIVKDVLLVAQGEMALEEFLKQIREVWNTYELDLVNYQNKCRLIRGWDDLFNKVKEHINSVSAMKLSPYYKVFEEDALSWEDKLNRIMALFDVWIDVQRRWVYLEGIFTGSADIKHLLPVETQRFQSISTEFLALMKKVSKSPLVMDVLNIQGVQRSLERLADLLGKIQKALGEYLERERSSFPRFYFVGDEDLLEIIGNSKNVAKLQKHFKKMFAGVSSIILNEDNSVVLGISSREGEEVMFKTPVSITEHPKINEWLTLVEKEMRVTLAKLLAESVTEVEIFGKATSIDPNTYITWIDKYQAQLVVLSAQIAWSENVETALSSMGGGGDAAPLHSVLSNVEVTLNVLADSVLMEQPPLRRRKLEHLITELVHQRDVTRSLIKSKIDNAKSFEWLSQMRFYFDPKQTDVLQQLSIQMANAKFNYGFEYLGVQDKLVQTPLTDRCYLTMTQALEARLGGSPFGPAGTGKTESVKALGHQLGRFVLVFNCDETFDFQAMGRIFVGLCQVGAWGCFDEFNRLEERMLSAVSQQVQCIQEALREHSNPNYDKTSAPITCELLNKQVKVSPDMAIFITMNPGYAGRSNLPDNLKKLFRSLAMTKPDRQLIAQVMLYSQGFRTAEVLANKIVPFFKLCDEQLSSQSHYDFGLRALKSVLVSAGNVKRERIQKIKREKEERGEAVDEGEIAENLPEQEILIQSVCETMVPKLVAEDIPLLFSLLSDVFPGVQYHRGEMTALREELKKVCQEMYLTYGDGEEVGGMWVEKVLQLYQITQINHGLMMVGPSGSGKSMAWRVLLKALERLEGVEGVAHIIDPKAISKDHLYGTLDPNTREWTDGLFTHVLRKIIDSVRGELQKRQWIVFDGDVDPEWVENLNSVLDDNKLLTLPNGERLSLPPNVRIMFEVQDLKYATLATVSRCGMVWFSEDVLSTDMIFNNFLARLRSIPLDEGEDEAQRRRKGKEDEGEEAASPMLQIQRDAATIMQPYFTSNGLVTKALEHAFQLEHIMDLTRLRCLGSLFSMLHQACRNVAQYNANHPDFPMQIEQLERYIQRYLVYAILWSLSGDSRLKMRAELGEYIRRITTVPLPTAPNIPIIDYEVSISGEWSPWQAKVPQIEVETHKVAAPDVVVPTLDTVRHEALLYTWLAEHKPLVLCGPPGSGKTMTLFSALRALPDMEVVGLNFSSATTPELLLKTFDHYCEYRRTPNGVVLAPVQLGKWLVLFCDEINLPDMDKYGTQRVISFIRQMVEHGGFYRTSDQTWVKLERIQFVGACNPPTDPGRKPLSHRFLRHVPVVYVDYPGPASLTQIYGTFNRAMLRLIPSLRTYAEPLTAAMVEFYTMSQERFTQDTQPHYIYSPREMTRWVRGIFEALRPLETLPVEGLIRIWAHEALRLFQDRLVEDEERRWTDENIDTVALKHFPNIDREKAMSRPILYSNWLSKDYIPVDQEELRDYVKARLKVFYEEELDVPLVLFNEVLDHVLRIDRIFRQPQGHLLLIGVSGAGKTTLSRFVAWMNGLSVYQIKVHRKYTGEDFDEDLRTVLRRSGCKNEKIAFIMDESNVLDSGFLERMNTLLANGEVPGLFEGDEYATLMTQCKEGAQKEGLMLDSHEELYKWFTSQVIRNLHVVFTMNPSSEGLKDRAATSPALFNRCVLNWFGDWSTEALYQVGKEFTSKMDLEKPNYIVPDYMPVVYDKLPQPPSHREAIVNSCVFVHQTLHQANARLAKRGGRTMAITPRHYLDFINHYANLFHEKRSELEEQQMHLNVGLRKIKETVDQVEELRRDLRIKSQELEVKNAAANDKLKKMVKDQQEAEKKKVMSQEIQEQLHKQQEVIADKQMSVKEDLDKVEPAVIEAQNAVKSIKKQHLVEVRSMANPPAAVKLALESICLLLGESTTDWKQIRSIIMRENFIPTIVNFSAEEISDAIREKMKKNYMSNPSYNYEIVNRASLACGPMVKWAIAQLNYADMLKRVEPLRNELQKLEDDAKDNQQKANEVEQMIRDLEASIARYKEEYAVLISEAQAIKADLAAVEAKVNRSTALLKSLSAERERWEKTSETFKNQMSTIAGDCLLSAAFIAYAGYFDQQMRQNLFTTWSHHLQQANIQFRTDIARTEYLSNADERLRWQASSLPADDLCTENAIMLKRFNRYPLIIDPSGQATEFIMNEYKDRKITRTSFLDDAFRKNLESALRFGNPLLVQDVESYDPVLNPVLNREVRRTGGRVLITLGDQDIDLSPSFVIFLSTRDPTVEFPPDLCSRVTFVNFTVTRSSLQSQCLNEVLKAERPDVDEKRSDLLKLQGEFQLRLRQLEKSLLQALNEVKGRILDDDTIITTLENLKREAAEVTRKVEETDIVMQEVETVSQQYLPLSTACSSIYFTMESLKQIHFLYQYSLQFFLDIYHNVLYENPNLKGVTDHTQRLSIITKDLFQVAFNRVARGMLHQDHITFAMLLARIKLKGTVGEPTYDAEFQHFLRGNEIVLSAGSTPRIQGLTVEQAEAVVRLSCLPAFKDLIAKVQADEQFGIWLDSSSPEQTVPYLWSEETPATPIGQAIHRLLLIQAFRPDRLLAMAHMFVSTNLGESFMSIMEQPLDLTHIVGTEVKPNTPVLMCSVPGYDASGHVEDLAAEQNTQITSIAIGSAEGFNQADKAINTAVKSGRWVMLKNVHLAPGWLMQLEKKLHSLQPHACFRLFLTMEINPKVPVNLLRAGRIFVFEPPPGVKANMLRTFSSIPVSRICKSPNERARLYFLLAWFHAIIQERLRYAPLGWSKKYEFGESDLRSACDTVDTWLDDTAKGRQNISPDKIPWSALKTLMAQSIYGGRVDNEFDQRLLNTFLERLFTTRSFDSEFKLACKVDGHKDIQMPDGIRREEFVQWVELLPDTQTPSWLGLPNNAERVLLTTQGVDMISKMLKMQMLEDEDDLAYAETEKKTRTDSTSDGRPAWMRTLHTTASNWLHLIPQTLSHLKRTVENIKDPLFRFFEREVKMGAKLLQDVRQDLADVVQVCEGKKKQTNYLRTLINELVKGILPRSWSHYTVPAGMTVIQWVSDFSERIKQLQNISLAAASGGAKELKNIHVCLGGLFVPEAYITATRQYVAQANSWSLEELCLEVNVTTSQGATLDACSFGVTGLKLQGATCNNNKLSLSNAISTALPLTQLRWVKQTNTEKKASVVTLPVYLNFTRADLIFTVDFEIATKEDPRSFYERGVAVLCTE

Structure (SMILES): N#Cc1c(C2(c3ccc(Cl)cc3)CC2)nn2c(=O)c(Oc3cccc(Br)c3)c[nH]c12 [compound 20, 6-(3-bromophenoxy)-2-[1-(4-chlorophenyl)cyclopropyl]-7-oxo-4H-pyrazolo[1,5-a]pyrimidine-3-carbonitrile]
- IC50 (Hs-dynein 1 [1]): 12 ± 9.3 µM
- Inhibition of Hs-dynein 1 basal ATPase activity (in words) (Hs-dynein 1 [1]; compounds tested at 20 μM, 1 mM MgATP, no microtubules, n=2): most active
- IC50 (Hs-dynein 1 [2]): ~10 µM
- Reduction of ATPase activity, Dm-spastin (Dm-spastin; 20 μM, 1 mM MgATP): < 25%
- Percent steady-state ATPase activity, Dm-spastin (Dm-spastin; compound 20 μM, mean ± SD, n=3): 88 ± 4.4%
- IC50 (Sc-Dyn-lyso [3]): 15 ± 3.1 µM
- IC50 [4]: 2900 ± 300 nM
- IC50 fold lower than that of GFP-Sc-Dyn, AAA4 E/Q mutant [5]: ~ 5 fold
- EC50 (Sc-Dyn-lyso [6]): 22 ± 5.3 µM

Source: paper PMC8542630 (Cell chemical biology, 2021)
